From PubChem
An excerpt weighted towards active compounds, which were near 5.4% of everything screened.
CSC inhib: blocks cancer stem cells | cancer stem cell-like cells viability, luminescence | inhibition, % at 7.5 µM | 1.1% of 300,000 active | AID 2717; in the data active = inhibition above about 75%; tested in HMLE shEcad cells
aSyn 5UTR inh: MLPCN primary screen, SNCA 5' untranslated region | alpha-synuclein 5'UTR reporter, inhibitor activity | inhibition, % (tested at 7.5 µM) | 0.82% of 300,000 active | AID 1813; in the data active = inhibition above about 60%;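 note: H4 neuroglioblastoma cells stably carrying SNCA 5'UTR luciferase fusion; 0% = DMSO wells and 100% = positive control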
T cruzi repl: blocks replication of Trypanosoma cruzi; T. cruzi beta-gal in NIH3T3, luminescence, 90 h; inhibition, % (concentration not given with the values); 1.4% of 300,000 active;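 active = mean inhibition across valid replicates above about 55%, limit read from the data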;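 note: signal also drops with host cell toxicity which is not excluded here; 0% = plate median of DMSO wells and 100% = zero luminescence signal; higher percent means less beta-gal luminescence so fewer parasites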
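Material: NIH/3T3 host cells with β-galactosidase reporter T. cruzi; Input: 5,000 host fibroblasts per well; Medium: DMEM, 2% fetal bovine serum; Compound: 50 nL DMSO compound solution per well; Schedule: 3 h host attachment, then at least 90 h co-culture; Detection: luminescent β-galactosidase signal after 60 min lysis.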
SKKanGAS inh: inhibitors of SKKanGAS S. pyogenes growth in kanamycin (SK-promoter or general growth effect) | 1.3% of 300,000 active | AID 1662 | inhibition, % at 7.5 µM | BacTiter-Glo, 6 h;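 active = mean replicate score, as percent of positive control median, at least 50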;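 note: strain carries kanamycin resistance gene driven by streptokinase promoter and grows in 40 µg/ml kanamycin; loss of luminescence reflects streptokinase promoter inhibition or plain growth inhibition; 0% = median of DMSO wells and 100% = positive control at its reference dose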
Mdm2 MdmX PPI: inhibitors of human Mdm2/MdmX interaction; AID 485346; O15151+Q00987; SaOS-2 split-luciferase Mdm2/MdmX complementation, luminescence; inhibition, % at 8 µM; 3% of 330,000 active;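 active = inhibition of at least 50% at 8 µM in the primary screen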
Active calls of the source: *; ? = inconclusive; · = no result given.

SMILES	CSC inhib	aSyn 5UTR inh	T cruzi repl	SKKanGAS inh	Mdm2 MdmX PPI
Cc1ccccc1-n1nc(C(=O)c2cccs2)cc(-c2nc3ccccc3[nH]2)c1=N	17.8	18.1	?	86.0*	38.5
Cc1cc2occ(CC(=O)NC3=NCCS3)c2cc1C(C)C	15.6	-16.9	3.5	65.4*	11.3
CC(/C=C/c1ccco1)=N\NC(=O)c1cc(Cl)ccc1O	-7.2	-32.0	-36.1	69.8*	-1.6
COc1ccccc1CN1CCN(Cc2nc(-c3cccs3)no2)CC1	6.6	-49.6	61.0*	1.3	-56.0
O=C(NNc1ccc(-c2csnn2)cc1)c1cc(Cl)cc(Cl)c1	87.5*	-38.2	28.0	-0.9	15.3
Cc1ccc(S(=O)(=O)/N=C(/Sc2ccccc2C(=O)O)c2ccccc2)cc1	-21.5	-6.7	-20.7	8.4	10.6
COCCCNC(=O)C[C@H]1C[C@H](C(=O)N(C(C)C)C(C)C)[C@@]2(C)c3[nH]c4cc(-c5ccco5)ccc4c3CCN2C1=O	·	·	·	·	17.5
CCc1cc(CNC(=O)C2CCC(=O)N(Cc3cccc(F)c3)C2)on1 (configuration not stated)	15.6	3.4	-18.0	-8.2	2.7
c1ccc(Oc2cnc3ccccc3n2)cc1	1.4	-31.3	-11.1	12.8	15.2
O=C(CCCN1C(=O)S/C(=C/C=C/c2ccccc2)C1=O)Nc1ccc(C(=O)O)cc1	5.5	16.8	-27.0	32.0	13.5
Cc1ccc(-n2nnnc2CNC(=O)c2ccc([N+](=O)[O-])o2)cc1C	8.8	-98.1	57.3*	-2.2	13.9
Cc1ccc(C)c(N2CCN(C(=O)c3ccc4nsnc4c3)CC2)c1	50.3	-19.7	0.0	4.7	45.3
COC(=O)C1=C(N)N(c2ccccc2C(F)(F)F)C2=C(C(=O)CCC2)C1c1ccc2c(c1)OCO2 (configuration not stated)	-11.4	-35.3	55.9*	20.7	-26.0
CCc1n[nH]c(=S)n1/N=C/c1c(C)nn(-c2ccccc2)c1Cl	·	106.3*	-6.3	21.1	28.1
Cc1ccccc1OCCC(=O)OCC(=O)N(C)c1c(N)n(Cc2ccccc2)c(=O)[nH]c1=O	-5.9	-8.8	-6.6	-2.3	6.9
CC(C(=O)Nc1ccccc1C(=O)O)n1c(C(F)(F)F)nc2ccccc21 (configuration not stated)	-3.0	0.9	71.0*	14.4	-5.3
Cn1nnnc1SC1CC(=O)N(c2ccccc2)C1=O (configuration not stated)	-8.5	11.5	65.9*	17.7	4.7
COc1ccccc1N1CCN(c2nc(C)nc3c2oc2ccccc23)CC1	·	89.5*	-4.1	?	·
CCOc1ccc(-c2nc3n(c(=O)c2C#N)CCCS3)cc1	-12.4	2.3	-2.9	57.6*	21.4
CC(C(=O)Nc1cccc(C#N)c1)N(C)CCOc1ccccc1 (configuration not stated)	9.1	7.7	11.7	-2.6	-2.8
COc1cc(/C=C2/SC(=S)N(CCC(=O)Nc3ccccc3)C2=O)cc(OC)c1OC	13.7	-4.8	5.1	13.5	37.0
COc1ccc(N2CCN(CC(=O)Nc3ncc(C)s3)CC2)cc1	-4.8	10.8	4.7	9.5	-9.1
O=C(C1=C(O)C(=O)N(CC2CCCO2)C1c1ccc(Cl)cc1Cl)c1ccco1 (configuration not stated)	7.4	-12.9	-17.9	10.1	12.1
CC(C)C(Nc1ncnc2c1oc1ccccc12)C(=O)O (configuration not stated)	4.3	7.7	76.9*	0.9	-6.6
Cc1c(Cl)cnc(NC(=O)COC(=O)c2ccc3ncsc3c2)c1Cl	-8.0	67.1*	-6.3	5.3	-2.4
SMILES	CSC inhib	aSyn 5UTR inh	T cruzi repl	SKKanGAS inh	Mdm2 MdmX PPI
CC(C)=CCc1c(O)c(CC=C(C)C)c2c(c1O)C(=O)CC(c1ccc(O)cc1)O2 (configuration not stated)	-10.0	34.6	21.1	101.8*	24.0
COc1ccc2cc(C(c3nnnn3C(C)(C)C)N3CCc4ccccc4C3)c(=O)[nH]c2c1 (configuration not stated)	14.3	·	·	·	4.1
O=C(/C=C/c1cccs1)NC(=S)NNC(=O)c1ccccc1O	·	103.0*	-14.6	79.5*	35.4
Cc1nnc(SCC(=O)NC2CCCC(C)C2C)n1N (configuration not stated)	-6.0	·	·	·	10.4
O=C(C#Cc1ccccc1)Nc1ccc(F)cc1	-3.0	-195.0	-11.4	-1.9	38.1
CCOc1ccc(C2=Nn3c(nnc3-c3ccc(OC)cc3)SC2)cc1	49.3	84.3*	35.5	10.8	·
CCN(CC)S(=O)(=O)c1ccc(N2CCN(C)CC2)c(NC(=O)COc2ccc(F)cc2Cl)c1	-3.3	-0.6	58.5*	-8.2	8.0
Cc1ccnn1CCC(=O)N1CCCC(CCC(=O)NCc2ccccc2F)C1 (configuration not stated)	-3.0	4.3	4.8	-2.2	21.8
